The results in this text go back to ChEMBL document CHEMBL2424657, “Identification of the KDM2/7 histone lysine demethylase subfamily inhibitor and its antiproliferative activity” (J Med Chem, 2013).

As usually defined, the IC50 is the concentration at which inhibition is half-maximal. As usually defined, the GI50 is the concentration that inhibits growth by half.

Test [1] has as its target T1, Lysine-specific demethylase 4A (Homo sapiens, UniProt O75164).
T1 sequence (O75164 whole entry): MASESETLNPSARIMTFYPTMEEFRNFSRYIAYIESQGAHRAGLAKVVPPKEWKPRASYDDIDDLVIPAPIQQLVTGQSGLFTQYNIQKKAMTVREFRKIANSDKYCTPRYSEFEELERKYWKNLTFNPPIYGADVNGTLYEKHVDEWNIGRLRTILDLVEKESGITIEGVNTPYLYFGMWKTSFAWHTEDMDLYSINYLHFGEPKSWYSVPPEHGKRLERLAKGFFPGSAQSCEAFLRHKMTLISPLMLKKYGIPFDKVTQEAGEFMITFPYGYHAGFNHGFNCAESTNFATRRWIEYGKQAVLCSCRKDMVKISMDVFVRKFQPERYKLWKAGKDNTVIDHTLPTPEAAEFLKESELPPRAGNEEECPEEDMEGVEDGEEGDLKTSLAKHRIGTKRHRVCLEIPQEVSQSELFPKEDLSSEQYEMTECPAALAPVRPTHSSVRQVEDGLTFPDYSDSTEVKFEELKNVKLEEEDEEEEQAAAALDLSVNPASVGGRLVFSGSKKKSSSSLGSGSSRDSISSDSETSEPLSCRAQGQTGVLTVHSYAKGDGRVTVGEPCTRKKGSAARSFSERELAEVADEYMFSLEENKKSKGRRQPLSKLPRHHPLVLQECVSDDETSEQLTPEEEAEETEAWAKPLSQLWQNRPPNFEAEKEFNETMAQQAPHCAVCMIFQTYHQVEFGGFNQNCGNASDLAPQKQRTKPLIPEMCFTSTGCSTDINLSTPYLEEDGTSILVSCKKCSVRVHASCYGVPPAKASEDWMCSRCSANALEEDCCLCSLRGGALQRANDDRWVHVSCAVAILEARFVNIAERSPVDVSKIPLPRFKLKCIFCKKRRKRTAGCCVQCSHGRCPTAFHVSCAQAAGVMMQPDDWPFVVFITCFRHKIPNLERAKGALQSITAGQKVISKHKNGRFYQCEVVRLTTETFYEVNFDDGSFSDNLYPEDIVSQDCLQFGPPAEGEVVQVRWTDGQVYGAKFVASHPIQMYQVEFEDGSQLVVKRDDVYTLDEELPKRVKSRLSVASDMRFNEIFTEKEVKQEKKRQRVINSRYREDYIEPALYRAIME
Kind of test: Inhibition of KDM4A (unknown origin) using H3K9me3 peptide and 2-oxoglutarate as substrate after 1 hr by FDH-coupled assay. Summed up:
(§1)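 Run as the FDH-coupled KDM4C format, with compounds in DMSO and activity relative to a DMSO control. KDM4A was used at 0.37 mg/mL final with H3K9me3 peptide. KDM5A was used at 0.64 mg/mL final with H3K4me3 peptide. Values are means of two experiments.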

In test [2] the target is Histone lysine demethylase PHF8 (Homo sapiens, UniProt Q9UPP1). The experiment in a line: Inhibition of KDM7B (unknown origin) using H3K4me3K9me2 and 2-oxoglutarate as substrate after 1 hr by matrix-assisted laser desorption ionization time of flight mass spectrometry. Put shortly:
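Enzyme (0.5 mg/mL) was reacted with 5 μM H3K4me3K9me2 peptide, 0.5 mM 2-oxoglutarate, 20 μM Fe(II), 20 μM ZnCl2, 0.5 mM ascorbate, 150 mM KCl, glutathione and DTT in 10 mM Tris-HCl pH 8.0 for 1 h at 37 °C. Inhibition was calculated from the remaining H3K9me2, and IC50 was taken as the concentration halving H3K9me2 removal. Values are means of two experiments.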

Test [3] addresses Lysine-specific demethylase 5A (Homo sapiens, UniProt P29375). Kind of test: Inhibition of KDM5A (unknown origin) using H3K4me3 peptide and 2-oxoglutarate as substrate after 1 hr by FDH-coupled assay. Summed up:
as §1

Test [4] concerns the target Lysine-specific demethylase 6A (Homo sapiens, UniProt O15550). The experiment in a line: Inhibition of human recombinant KDM6A after 120 mins.
Test [5] has as its target T2, Lysine-specific demethylase 2A (Homo sapiens, UniProt Q9Y2K7).
T2 sequence (Q9Y2K7 whole entry): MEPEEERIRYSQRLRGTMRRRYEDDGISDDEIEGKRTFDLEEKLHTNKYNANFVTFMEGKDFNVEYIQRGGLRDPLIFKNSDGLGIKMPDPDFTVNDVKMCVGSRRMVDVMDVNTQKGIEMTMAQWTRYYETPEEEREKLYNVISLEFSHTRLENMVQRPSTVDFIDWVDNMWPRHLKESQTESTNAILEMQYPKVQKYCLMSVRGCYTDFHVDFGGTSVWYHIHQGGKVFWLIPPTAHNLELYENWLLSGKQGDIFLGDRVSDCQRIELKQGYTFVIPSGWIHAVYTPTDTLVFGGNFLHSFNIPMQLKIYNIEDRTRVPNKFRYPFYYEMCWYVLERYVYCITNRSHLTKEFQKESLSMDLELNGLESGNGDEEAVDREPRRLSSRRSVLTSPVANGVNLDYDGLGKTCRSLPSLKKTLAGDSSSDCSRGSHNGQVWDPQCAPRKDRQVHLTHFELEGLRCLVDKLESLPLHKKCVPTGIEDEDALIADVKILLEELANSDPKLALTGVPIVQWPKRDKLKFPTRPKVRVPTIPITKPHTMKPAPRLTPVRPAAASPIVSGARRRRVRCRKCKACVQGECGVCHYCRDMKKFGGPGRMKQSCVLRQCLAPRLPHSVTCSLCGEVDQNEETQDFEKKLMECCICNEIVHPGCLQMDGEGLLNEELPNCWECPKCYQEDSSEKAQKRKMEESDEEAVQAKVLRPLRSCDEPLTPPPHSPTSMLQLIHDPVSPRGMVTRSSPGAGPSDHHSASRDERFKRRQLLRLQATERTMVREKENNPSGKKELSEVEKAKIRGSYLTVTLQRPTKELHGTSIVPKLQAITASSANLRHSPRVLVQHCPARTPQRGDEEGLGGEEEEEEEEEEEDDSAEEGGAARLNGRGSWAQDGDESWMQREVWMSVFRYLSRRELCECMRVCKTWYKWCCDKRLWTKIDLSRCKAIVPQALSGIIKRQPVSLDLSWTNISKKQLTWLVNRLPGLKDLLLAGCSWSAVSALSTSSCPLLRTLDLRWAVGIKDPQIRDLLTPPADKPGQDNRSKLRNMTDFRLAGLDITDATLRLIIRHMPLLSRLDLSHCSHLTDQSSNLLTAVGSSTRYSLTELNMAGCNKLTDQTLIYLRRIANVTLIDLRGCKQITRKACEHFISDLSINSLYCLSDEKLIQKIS
Kind of test: Inhibition of KDM2A (unknown origin).

Test [6] deals with T3, Lysine-specific demethylase 4C (Homo sapiens, UniProt Q9H3R0).
T3 sequence (Q9H3R0 whole entry): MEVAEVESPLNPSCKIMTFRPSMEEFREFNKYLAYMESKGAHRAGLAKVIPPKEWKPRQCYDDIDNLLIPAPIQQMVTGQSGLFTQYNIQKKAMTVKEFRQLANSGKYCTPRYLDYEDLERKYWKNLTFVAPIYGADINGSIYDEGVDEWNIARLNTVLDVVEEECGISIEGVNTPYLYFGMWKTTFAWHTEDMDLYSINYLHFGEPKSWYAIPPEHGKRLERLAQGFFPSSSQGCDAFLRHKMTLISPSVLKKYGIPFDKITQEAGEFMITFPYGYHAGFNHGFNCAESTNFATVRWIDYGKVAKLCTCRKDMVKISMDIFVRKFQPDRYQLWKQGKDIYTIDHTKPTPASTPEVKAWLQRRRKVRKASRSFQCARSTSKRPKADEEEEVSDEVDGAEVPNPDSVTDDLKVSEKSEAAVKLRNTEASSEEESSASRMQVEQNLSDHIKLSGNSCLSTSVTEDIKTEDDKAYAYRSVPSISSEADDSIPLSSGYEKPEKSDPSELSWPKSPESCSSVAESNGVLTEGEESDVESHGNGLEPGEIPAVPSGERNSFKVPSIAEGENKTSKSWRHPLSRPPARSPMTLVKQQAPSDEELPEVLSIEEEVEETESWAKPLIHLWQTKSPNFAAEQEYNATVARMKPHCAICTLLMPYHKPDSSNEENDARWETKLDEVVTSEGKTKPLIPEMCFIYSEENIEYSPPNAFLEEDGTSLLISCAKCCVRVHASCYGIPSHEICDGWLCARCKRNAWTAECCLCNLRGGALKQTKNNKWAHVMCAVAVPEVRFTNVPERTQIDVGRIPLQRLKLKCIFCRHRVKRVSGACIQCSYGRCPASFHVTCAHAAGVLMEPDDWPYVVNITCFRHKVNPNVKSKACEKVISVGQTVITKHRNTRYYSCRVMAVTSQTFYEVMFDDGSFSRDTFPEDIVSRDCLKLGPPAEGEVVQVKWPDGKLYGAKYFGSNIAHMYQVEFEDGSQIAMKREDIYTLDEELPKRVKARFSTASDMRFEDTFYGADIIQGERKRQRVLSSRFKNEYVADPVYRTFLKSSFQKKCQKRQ
Kind of test: Inhibition of KDM4C (unknown origin) using H3K9me3 peptide and 2-oxoglutarate as substrate after 1 hr by FDH-coupled assay.

In another test the test system is HeLa. Kind of test: Growth inhibition of human HeLa cells after 48 hrs by MTT assay. The format is functional. Put shortly:
(§2)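 Cells were seeded at 5000/well in RPMI 1640 with 10% FBS and allowed to attach overnight, then exposed for 48 h at 37 °C in 5% CO2. MTT was added for 3 h, and the dye was solubilized in HCl–2-propanol and read at 560 nm (reference 750 nm).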

Test [7] has as its target T4, Lysine-specific demethylase 7A (Homo sapiens, UniProt Q6ZMT4).
T4 sequence (Q6ZMT4 whole entry): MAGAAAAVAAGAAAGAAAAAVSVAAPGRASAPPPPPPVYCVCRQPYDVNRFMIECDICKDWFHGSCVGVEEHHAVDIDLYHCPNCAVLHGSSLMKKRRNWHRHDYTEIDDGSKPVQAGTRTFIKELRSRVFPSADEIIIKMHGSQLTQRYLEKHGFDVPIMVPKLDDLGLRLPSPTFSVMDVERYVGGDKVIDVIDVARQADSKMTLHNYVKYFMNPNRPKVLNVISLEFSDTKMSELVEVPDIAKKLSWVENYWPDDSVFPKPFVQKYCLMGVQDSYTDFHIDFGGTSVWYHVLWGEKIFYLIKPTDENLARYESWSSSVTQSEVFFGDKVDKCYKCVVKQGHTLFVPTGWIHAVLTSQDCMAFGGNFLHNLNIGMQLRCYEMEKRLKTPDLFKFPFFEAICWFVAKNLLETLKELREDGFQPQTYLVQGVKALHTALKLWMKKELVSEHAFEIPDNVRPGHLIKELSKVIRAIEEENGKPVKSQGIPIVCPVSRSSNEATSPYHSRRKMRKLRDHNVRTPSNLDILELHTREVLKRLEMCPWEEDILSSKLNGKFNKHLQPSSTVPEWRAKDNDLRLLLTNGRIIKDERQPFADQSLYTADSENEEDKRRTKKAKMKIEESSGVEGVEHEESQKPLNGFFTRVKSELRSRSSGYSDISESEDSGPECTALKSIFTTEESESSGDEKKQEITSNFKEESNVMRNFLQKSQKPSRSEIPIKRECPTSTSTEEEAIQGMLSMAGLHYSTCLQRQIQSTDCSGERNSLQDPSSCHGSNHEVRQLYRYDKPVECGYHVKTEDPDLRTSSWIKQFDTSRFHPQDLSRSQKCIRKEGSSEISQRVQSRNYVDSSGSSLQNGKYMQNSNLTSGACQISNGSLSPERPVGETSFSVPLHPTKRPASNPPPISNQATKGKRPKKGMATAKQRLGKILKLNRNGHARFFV
The experiment in a line: Inhibition of KDM7A (unknown origin) using K27me2 peptide as substrate by MALDI assay.

A short description of test [8]: Growth inhibition of human KYSE-150 cells after 48 hrs by MTT assay. The format is functional. The following applies: KYSE-150, 48 h. Summed up: as §2
On the technique in general: Tetrazolium assays rely on reduction of a dye to a coloured formazan, in cell work by metabolically active cells.

Chain of Lysine-specific demethylase 6A (O15550 whole entry): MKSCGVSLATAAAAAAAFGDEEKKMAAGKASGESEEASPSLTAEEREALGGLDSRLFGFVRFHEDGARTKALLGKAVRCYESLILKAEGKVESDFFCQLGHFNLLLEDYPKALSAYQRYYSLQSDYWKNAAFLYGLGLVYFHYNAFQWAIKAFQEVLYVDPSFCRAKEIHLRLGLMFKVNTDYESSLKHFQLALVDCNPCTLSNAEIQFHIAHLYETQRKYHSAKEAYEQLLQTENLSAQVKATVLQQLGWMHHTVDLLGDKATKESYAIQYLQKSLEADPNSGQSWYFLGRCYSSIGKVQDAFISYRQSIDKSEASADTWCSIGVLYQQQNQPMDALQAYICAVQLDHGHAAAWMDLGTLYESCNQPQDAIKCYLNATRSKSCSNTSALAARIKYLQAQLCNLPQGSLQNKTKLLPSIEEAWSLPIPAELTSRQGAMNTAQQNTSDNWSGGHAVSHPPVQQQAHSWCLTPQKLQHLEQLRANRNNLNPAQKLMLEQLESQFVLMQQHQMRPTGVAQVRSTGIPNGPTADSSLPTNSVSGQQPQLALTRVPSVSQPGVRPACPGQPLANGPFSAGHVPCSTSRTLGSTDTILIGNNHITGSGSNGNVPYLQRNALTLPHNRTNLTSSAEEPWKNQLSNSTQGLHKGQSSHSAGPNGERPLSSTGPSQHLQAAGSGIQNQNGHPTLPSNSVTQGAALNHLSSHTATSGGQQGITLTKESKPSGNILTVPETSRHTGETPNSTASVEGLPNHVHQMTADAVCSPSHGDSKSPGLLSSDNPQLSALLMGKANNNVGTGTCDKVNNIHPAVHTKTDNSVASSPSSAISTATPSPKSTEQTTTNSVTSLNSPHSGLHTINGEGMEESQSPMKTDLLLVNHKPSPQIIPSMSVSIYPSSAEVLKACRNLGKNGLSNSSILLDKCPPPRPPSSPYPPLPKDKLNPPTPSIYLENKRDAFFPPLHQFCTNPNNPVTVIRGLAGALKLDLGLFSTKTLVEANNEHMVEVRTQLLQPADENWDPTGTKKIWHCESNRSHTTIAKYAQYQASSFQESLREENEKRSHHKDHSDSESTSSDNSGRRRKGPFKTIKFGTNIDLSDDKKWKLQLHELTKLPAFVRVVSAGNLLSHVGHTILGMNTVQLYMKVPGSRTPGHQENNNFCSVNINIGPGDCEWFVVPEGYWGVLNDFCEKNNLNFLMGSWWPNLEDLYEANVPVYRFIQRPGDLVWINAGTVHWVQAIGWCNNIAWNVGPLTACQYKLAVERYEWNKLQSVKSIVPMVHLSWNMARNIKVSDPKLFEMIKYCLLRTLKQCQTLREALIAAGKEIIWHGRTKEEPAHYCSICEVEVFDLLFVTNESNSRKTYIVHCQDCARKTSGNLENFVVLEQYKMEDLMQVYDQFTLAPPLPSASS
Chain of Lysine-specific demethylase 5A (P29375 whole entry): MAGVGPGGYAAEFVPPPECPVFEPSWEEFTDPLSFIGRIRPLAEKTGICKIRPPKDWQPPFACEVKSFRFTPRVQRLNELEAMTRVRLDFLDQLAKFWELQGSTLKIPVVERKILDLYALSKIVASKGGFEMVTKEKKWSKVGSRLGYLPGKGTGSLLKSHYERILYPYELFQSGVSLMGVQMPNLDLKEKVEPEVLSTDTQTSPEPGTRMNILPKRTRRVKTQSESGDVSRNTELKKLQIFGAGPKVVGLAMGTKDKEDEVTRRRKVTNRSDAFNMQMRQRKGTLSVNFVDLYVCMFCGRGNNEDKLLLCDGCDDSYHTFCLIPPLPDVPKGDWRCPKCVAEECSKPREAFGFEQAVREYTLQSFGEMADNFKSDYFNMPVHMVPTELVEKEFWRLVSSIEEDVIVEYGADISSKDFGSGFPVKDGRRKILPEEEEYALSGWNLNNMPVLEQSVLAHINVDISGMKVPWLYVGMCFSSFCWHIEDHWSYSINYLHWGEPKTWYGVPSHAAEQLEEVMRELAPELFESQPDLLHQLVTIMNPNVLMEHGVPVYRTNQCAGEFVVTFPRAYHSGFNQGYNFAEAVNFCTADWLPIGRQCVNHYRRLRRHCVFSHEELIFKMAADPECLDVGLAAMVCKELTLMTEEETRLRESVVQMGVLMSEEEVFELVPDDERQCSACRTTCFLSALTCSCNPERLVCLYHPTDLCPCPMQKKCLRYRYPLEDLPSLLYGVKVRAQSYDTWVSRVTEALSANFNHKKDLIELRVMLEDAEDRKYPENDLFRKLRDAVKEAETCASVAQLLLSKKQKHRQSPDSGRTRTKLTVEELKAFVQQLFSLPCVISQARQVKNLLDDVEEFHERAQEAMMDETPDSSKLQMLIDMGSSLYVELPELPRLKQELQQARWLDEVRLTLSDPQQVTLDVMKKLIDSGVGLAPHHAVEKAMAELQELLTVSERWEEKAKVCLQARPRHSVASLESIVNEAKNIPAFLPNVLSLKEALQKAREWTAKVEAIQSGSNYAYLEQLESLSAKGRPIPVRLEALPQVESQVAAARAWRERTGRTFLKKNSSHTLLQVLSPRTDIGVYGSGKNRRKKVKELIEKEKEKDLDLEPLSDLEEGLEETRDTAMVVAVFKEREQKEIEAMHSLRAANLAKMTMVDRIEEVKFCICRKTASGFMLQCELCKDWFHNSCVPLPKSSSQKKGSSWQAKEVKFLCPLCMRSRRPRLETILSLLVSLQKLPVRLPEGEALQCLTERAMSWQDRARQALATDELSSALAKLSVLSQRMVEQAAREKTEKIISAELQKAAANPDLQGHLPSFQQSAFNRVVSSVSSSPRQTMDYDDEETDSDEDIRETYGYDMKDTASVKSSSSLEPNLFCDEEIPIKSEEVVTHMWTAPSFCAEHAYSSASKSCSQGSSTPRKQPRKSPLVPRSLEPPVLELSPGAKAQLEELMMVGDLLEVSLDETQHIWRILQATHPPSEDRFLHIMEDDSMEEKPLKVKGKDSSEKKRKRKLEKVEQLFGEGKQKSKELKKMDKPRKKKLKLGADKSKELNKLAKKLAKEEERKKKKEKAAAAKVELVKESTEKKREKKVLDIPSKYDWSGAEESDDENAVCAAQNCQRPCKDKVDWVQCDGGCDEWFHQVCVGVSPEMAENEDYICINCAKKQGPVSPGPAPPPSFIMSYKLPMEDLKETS
Chain of Histone lysine demethylase PHF8 (Q9UPP1 whole entry): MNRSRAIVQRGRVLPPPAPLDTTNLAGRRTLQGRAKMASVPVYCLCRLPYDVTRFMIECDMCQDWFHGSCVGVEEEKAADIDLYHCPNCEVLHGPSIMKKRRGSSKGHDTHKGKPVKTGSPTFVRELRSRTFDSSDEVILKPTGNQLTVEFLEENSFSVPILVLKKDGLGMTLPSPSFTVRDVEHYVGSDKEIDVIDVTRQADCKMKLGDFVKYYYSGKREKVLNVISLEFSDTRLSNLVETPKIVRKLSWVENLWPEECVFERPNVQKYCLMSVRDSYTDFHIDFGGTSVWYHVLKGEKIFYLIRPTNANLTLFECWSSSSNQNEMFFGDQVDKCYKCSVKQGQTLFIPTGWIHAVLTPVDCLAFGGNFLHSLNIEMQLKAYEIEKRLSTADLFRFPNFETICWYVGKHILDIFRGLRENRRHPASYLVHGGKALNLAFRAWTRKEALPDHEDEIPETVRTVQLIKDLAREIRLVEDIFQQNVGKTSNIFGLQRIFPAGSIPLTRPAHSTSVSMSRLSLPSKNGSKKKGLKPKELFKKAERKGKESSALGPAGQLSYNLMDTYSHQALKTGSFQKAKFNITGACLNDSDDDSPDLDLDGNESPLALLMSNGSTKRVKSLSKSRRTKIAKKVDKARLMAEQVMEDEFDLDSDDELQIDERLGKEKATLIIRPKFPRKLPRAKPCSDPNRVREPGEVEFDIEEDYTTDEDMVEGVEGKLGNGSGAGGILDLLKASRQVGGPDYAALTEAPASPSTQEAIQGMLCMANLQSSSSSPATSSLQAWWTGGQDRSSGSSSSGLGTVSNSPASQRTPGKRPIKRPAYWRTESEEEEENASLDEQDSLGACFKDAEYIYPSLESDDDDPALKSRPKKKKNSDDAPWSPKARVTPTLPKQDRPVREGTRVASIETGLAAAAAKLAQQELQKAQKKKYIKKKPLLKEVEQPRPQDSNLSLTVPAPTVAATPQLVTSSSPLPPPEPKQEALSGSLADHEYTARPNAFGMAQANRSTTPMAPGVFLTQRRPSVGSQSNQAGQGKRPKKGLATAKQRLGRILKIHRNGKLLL

In the case of `O=C(O)CCN(O)C(=O)CCCCCCCCC1CCCCCC1`, the IC50 in test [1] is 99 µM; in test [2] it was 9.1 µM; in test [3], 55 µM; in [4], over 100 µM; in test [5], 15 µM; in [6], over 120 µM.

Regarding `CCCCCCCCCC(=O)N(O)CCC(=O)O`, the IC50 in [1] was 100 µM; in test [2] it was 14 µM; in test [3] it was 64 µM; in [4] it was over 100 µM; in test [5], 9.6 µM; in test [6], 32 µM.

Take `O=C(O)c1ccnc(C(=O)O)c1`: the IC50 in [2] is over 250 µM; in [3], 100 µM; in [7], 15 µM. Moreover, the concentration for 50% growth inhibition (GI50) (in the test with HeLa; in [8]) was over 240 µM in each case.

For the molecule `O=C(O)CCN(O)C(=O)CCCCCCCCC1CCCC1`, the IC50 in [1] was over 120 µM; in test [2], 43 µM; in test [3] it was 35 µM; in test [4], over 100 µM; in test [5], 16 µM; in [6], 78 µM.

In the case of `COC(=O)CCN(O)C(=O)CCCCCCCCC(C)C`, the IC50 was over 120 µM in test [1]; 150 µM in [2]; 210 µM in test [3]; over 100 µM in test [4]; 110 µM in test [6].

Turning to `O=C(O)CCN(O)C(=O)CCCCCCCCc1ccccc1`, the IC50 in [1] was 65 µM; in test [2], 23 µM; in [3], 93 µM; in test [4] it was over 100 µM; in test [5] it was 2.9 µM; in test [6] it was 22 µM.

With `CC(C)CCCCCCCCC(=O)N(O)CCC(=O)O`, the 50% inhibitory concentration (IC50) in test [1] was 92 µM; in [2], 24 µM; in test [3] it was 110 µM; in [4], over 100 µM; in test [5], 8.1 µM; in [6] it was 55 µM.

As for `O=C(O)CCN(O)C(=O)CCCCCCCCC1CCCCC1`, the IC50 is over 120 µM in test [1]; 17 µM in [2]; 100 µM in test [3]; over 100 µM in [4]; 8 µM in [5]; 81 µM in test [6].
